Screening data (PubChem)
TRPC6 act – activates the mouse TRPC6 cation channel. Q61143. HEK293-TRPC6 membrane potential dye fluorescence; stronger effect = higher value. B-score at 10 µM. 310,000 compounds, 0.13% hits. AID 2550;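 active = B-score of the integrated fluorescence ratio above library mean plus 3 SD, and starting fluorescence ratio within library mean plus 5 SD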;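 also: higher score means more depolarization so channel activation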
Target sequence (Q61143 whole entry, looked up): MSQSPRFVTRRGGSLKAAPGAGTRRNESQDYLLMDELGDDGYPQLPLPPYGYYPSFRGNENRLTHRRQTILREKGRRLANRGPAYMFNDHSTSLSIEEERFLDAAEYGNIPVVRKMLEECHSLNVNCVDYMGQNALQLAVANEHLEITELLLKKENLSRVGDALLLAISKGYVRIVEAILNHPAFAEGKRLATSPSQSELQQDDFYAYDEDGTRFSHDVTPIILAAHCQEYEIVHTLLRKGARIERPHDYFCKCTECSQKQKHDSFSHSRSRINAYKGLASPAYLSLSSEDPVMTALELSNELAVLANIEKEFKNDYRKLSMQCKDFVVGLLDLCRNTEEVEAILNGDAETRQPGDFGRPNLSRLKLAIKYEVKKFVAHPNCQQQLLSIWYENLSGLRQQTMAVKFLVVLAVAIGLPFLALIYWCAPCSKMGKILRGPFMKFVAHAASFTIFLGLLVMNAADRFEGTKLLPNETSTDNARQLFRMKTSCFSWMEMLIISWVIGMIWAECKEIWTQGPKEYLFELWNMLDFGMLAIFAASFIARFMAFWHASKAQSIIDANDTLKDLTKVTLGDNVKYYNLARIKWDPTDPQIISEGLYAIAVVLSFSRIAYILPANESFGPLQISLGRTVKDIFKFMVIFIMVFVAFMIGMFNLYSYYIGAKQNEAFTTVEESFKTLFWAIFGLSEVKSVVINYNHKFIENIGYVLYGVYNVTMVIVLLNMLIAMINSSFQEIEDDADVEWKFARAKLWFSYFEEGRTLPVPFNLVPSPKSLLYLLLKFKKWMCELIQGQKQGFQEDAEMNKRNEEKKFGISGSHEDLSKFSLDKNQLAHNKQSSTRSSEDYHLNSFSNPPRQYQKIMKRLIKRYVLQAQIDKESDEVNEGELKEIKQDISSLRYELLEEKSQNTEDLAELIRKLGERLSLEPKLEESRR
TRPC4 inh – blocks the mouse TRPC4 cation channel; B-score at 10 µM; Q9QUQ5; HEK293 TRPC4beta/mu-opioid, DAMGO-evoked Fluo4 calcium flux; stronger effect = lower value; 300,000 compounds, 0.39% hits;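 active = B-score over 3 SD under the library average, no early fluorescence shift, positive overall ratio signal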
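Assay system: HEK293 cells with stable TRPC4beta plus mu-opioid receptor expression; Probe or stimulus: DAMGO in two steps, submaximal then maximal; Dosing: single-point compound dosing; Measured by: Fluo4 calcium-dye fluorescence, kinetic read; Read-out basis: B score from integrated Fluo4 fluorescence ratio.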
TRPC6 inh – mouse TRPC6 channel inhibition | Q61143 | HEK293-TRPC6, membrane potential dye, ACh-evoked depolarization; stronger effect = lower value | B-score at 10 µM | 310,000 compounds, 1.1% hits;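 active = B-score under library mean minus 3 SD, initial fluorescence not abnormally high, positive integrated signal ratio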;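 also: B-score derived from integrated fluorescence ratio over the kinetic read; more negative B-score means stronger inhibition of depolarization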
TRPC4 potent – allosteric potentiators of mouse TRPC4 channel; B-score at 10 µM; HEK293 TRPC4beta/mu-opioid, DAMGO EC20, Fluo-4 Ca2+ flux; stronger effect = higher value; Q9QUQ5; 310,000 compounds, 0.42% hits; AID 2227;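 active = B-score of calcium response area above 5 SD of library B-scores, with initial fluorescence ratio within 5 SD of library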
Platelet DG rel – platelet dense granule release activity | inhibition, %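 (compounds screened at 7.5 µM in platelet-rich plasma)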 | 300,000 compounds, 0.22% hits | human platelet-rich plasma, SFLLRN dense granule ATP release, luminescence;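 active = mean replicate score, as percent of positive control, at or above 50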
TRPC4 act – TRPC4 (mouse) channel activation | Q9QUQ5 | HEK293 TRPC4beta/mu-opioid, Fluo4 calcium fluorescence; stronger effect = higher value | B-score at 10 µM | 310,000 compounds, 0.49% hits | AID 2237;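 active = B-score above 5 SD of library B-scores, and initial fluorescence ratio not above library mean plus 5 SD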;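 also: positive B-score marks a calcium rise read as TRPC4 activation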
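Technique: kinetic Fluo4 calcium fluorescence; Test system: TRPC4beta and mu-opioid receptor HEK293 stable cells; Measure: B-scored integrated calcium fluorescence ratio; Benchmarks: low control buffer alone, high control maximal DAMGO; Schedule: 45 min room-temperature Fluo4 loading, 110 s read.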
Large screens that a line does not name were inactive. Only some compounds are listed: those with a hit (about 2.5% of all), similar ones and a draw of the others.

O=C(C[n+]1cc(-c2ccccc2)n2c1CCC2)N1c2ccccc2Sc2ccccc21	TRPC6 inh -5.5
CSc1ccccc1C(=O)N1CCC(n2nccc2NC(=O)C(C)(C)C)CC1	none
Cc1ccccc1OCCCc1c(C)n[nH]c1C	none (no result: TRPC4 inh)
O=C(c1ccccc1)N(Cc1ccc(F)cc1)Cc1nc2ccccc2c(=O)[nH]1	TRPC4 potent 12
Clc1ccc(CONc2ncnc3nonc23)c(Cl)c1	TRPC4 potent 30
CC1CC(C)CN(CCCNC(=O)c2ccc3c(c2)N(Cc2ccccc2)C(=O)c2ccccc2S3=O)C1 (stereo unspecified)	TRPC4 act 85
N=c1c2c(ncn1Cc1ccco1)Oc1ccc3ccccc3c1C2c1ccccc1 (stereo unspecified)	none
CN(CCc1ccccn1)C(=S)Nc1cccc(S(=O)(=O)N(C)C)c1	TRPC4 act 101
Cc1cc(Oc2ccc(C(C)(C)C)cc2)nc(N2CCOCC2)n1	TRPC4 potent 18
COc1cccc(CC2(CO)CCCN(Cc3ccccc3-c3ccco3)C2)c1 (stereo unspecified)	TRPC4 inh -7, TRPC4 act 43
O=C(Cc1ccccc1F)NC1CCCN(Cc2ccc(Cl)cc2)C1 (stereo unspecified)	TRPC4 act 44
O=C(c1cccs1)c1no[n+]([O-])c1C(=O)c1cccs1	TRPC4 act 54
CC(=O)Nc1ccccc1OCC(=O)c1cc(C)n(Cc2cccs2)c1C	TRPC4 act 72
CN(C)C(CNC(=S)Nc1cccc(Cl)c1)c1ccccc1 (stereo unspecified)	TRPC4 act 220
Cc1c(Cl)ccc(S(=O)(=O)NCCCn2ccnc2)c1Cl	TRPC4 act 50
CC(=O)N1CCN(c2ccc(S(=O)(=O)NCCN(C(C)C)C(C)C)cc2[N+](=O)[O-])CC1	none
O=C(NC1CC2CCCC(C1)N2C(=O)Nc1ccccc1Cl)C1CC1 (stereo unspecified)	none
CCCn1c(SCC(=O)c2cc(C)c(C)cc2C)n[nH]c1=O	none
FC(F)(F)c1ccnc(N2CCN(Cc3cnc(-c4ccccc4)[nH]3)CC2)c1	TRPC4 inh -7
CCCCN(C)C(=O)Cn1ncc2c3ccccc3n(CCC)c2c1=O	TRPC4 potent 21
O=c1[nH]ncc(N2CCN(C(c3ccccc3)c3ccccc3)CC2)c1Cl	TRPC4 inh -9
CCCn1c(CN2CCN(c3cccc(Cl)c3)CC2)nc2c1c(=O)n(C)c(=O)n2C	TRPC4 potent 12
CCN(CC)CCN(C(=O)c1ccc(Br)s1)c1nc2cc3c(cc2s1)OCCO3	none
N#Cc1ccccc1NC(=O)C1CC(=O)N(c2ccc3c4c(cccc24)CC3)C1 (stereo unspecified)	none
Cc1nc2c(C)cccc2c2c1CCS2	none
CN(C)CCCNC(=S)NCC(c1ccc(Cl)cc1Cl)c1c[nH]c2ccccc12 (stereo unspecified)	TRPC4 potent 12
COc1cccc(/C=N/NC(=O)Cn2ccnc2C)c1	none
Cc1cc(NC(=O)CSCC(=O)Nc2ccccc2N2CCCCC2)no1	Platelet DG rel 50
O=C(c1cc2c(ccc3ccccc32)o1)N1CCCCC1	none
O=S(=O)(c1cccs1)N1CCN(c2ccnc3cc(Cl)ccc23)CC1	TRPC4 potent 11
COc1ccc(CCNC(=O)c2cc3cc(F)ccc3nc2C)cc1OC	none
COc1ccc(C(=O)C2CCCN(Cc3ccc(Sc4nncn4C)o3)C2)cc1F (stereo unspecified)	TRPC4 act 131
CN(C)CCCn1c(=O)n(CCc2ccccc2)c(=O)c2c3c(sc21)CCCCC3	TRPC4 potent 22
CCn1cc(CN2CCN(Cc3ccc(C)o3)C(CCO)C2)c2ccccc21 (stereo unspecified)	none
CCC/C(O)=C1\C(=O)CC(C)(C)CC1=Nc1ccc(OC)cc1	none
CC1=C(C#N)c2nc(N)c(C#N)c(C)c2/C1=C\c1ccc(C)cc1	TRPC6 inh -6.4
COc1ccc(/C=C2\SC(=S)N(CCC(=O)N(CCO)c3ccccc3)C2=O)cc1OC	none
CCN(CC)CCCN1CC(O)=C(c2nc3ccccc3s2)C1=N	TRPC4 potent 12
OCC1(CC2CCCCO2)CCN(Cc2ccccc2-c2ccco2)CC1 (stereo unspecified)	TRPC4 act 75
CC(NC(=O)C(=O)N1CCOCC1)C(c1cccs1)N1CCN(c2ccccc2F)CC1 (stereo unspecified)	none
CC(COc1ccccc1)N1CCC(CO)(CCc2ccccc2)CC1 (stereo unspecified)	TRPC4 act 51
O=S(=O)(c1cccc2cccnc12)N1CCCCC1	none
O=C(Nc1ccc2nc3n(c(=O)c2c1)CCCC3)c1cncc(Br)c1	none
CN(C)CCCN(C(=O)c1ccc(S(=O)(=O)N(C)C2CCCCC2)cc1)c1nc2ccc(F)cc2s1	TRPC4 act 140
O=C(NN=C1CCN(Cc2ccccc2)CC1)C(O)c1ccccc1 (stereo unspecified)	none
C#CNC(=O)C1(CC=C)CCNCC1	none
Cc1ccc(N(C(=O)c2snc(C(N)=O)c2N)C(C(=O)NCC2CCCO2)c2ccc(C)o2)c(C)c1 (stereo unspecified)	TRPC4 inh -7
O=[N+]([O-])c1cc(Cl)ccc1N1CCN(c2ccccc2O)CC1	TRPC4 potent 12
O=C(NCC1CCCO1)c1ccc(COc2ccccc2)cc1 (stereo unspecified)	none
CN(C(=O)Cn1nnc(-c2cccc(C(F)(F)F)c2)n1)C1CCCCC1	Platelet DG rel 70
Fc1ccc(NCc2n[nH]c(=S)n2Cc2ccccc2)cc1	none
Cc1ccc(N=Nc2c(N)n[nH]c2N)cc1	none
O=C(/C=C/c1ccc(F)cc1)NC(=S)N1CCN(Cc2ccccc2)CC1	none
Clc1ccc(SCCCCN2CCOCC2)cc1	none
